Results from PMC6694902 (Journal of Taibah University Medical Sciences, 2017).
Converted amounts (≈) assume the structure as drawn. “And” between values parts separate entries of the source, which are not always exact repeats. Equal entries are not always repeated.

Key:
Escherichia coli (res) [1] = assay: Agar well diffusion, zone of inhibition; type: cell-based; conditions: mean ± S.D., n = 6; resistant to norfloxacin, ofloxacin, ampicillin, cefixime, nitrofurantoin
Summary of the method: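 Clinical isolate from a faecal sample (Bhubaneswar hospital). Nutrient agar plates were seeded with a 1.5 × 10^6 CFU/mL suspension matched to McFarland 0.5. Test compound was loaded into the agar wells from a DMF stock (1 mg/mL). Plates were incubated at 37 °C for 18–24 h and the inhibition zone was read. Amoxicillin and ampicillin were the reference antibiotics.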

[2] = system: Klebsiella pneumoniae (MTCC 109); assay: Agar well diffusion, zone of inhibition; type: cell-based; conditions: mean ± S.D., n = 6
Summary of the method: (§1)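 Agar well diffusion on nutrient agar. K. pneumoniae MTCC 109 came from IMTECH; S. aureus (res) was an Utkal University isolate. Plates were seeded with 1.5 × 10^6 CFU/mL suspensions (McFarland 0.5). Test compounds were dissolved in DMF (1 mg/mL stock) and placed in wells, with amoxicillin and ampicillin as references. Plates were kept at 37 °C for 18–24 h, then zones were read.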

[3] = system: Staphylococcus aureus (res); assay: Agar well diffusion, zone of inhibition; type: cell-based; conditions: mean ± S.D., n = 6; resistant to norfloxacin, ofloxacin, ampicillin, cefotaxime
Summary of the method: as §1

[4] = system: Candida albicans (MTCC 3017); assay: Agar well diffusion, zone of inhibition; type: cell-based; conditions: mean ± S.D., n = 6
Summary of the method: (§2)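 Agar well diffusion on Sabouraud dextrose agar. C. albicans MTCC 3017 came from IMTECH; C. neoformans was an Utkal University strain. Plates were seeded with 1.5 × 10^6 CFU/mL suspensions (McFarland 0.5). Test compounds were dissolved in DMF (1 mg/mL stock) and loaded into wells, with fluconazole as reference. Incubation was 37 °C for 18–24 h, and zones were measured.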

Cryptococcus neoformans [5] = assay: Agar well diffusion, zone of inhibition; type: cell-based; conditions: mean ± S.D., n = 6
Summary of the method: as §2

Escherichia coli (res) [6] = assay: Minimum inhibitory concentration; type: cell-based; conditions: for MIC: Escherichia coli, read-out: Minimum inhibitory concentration (MIC), E. coli (res), 31.25–500 µg/mL tested, 37 °C, 18–24 h; for Minimum inhibitory concentration (MIC), E. coli (res): 31.25–500 µg/mL tested, 37 °C, 18–24 h
Summary of the method: (§3)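 MIC was determined in nutrient agar wells seeded with bacteria (McFarland 0.5, 1.5 × 10^6 CFU/mL). E. coli (res) and S. aureus (res) were clinical isolates; K. pneumoniae was MTCC 109. DMF stocks at 1 mg/mL were diluted two-fold to five levels (31.25–500 µg/mL) in wells, with amoxicillin and ampicillin as references. Plates were incubated at 37 °C for 18–24 h.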

[7] = system: Candida albicans (MTCC 3017); assay: Minimum inhibitory concentration; type: cell-based; conditions: for MIC: Candida albicans, MTCC3017, read-out: Minimum inhibitory concentration (MIC), C. albicans; for Minimum inhibitory concentration (MIC), C. albicans: 31.25–500 µg/mL tested, 37 °C, 18–24 h
Summary of the method: (§4)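 MIC was determined in agar wells on Sabouraud dextrose agar seeded with the fungal strain (McFarland 0.5, 1.5 × 10^6 CFU/mL). DMF stocks at 1 mg/mL were diluted two-fold to five levels (31.25–500 µg/mL) and loaded into wells, with fluconazole as reference. After 18–24 h at 37 °C, the lowest inhibitory concentration was taken as the MIC.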

Cryptococcus neoformans [8] = assay: Minimum inhibitory concentration; type: cell-based; conditions: for MIC: Cryptococcus neoformans, read-out: Minimum inhibitory concentration (MIC), C. neoformans; for Minimum inhibitory concentration (MIC), C. neoformans: 31.25–500 µg/mL tested, 37 °C, 18–24 h
Summary of the method: as §4

[9] = DPPH radical scavenging assay; type: biochemical; conditions: mean ± S.D., n = 3; for IC50 (DPPH radical scavenging): graphically determined
Summary of the method: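 DPPH scavenging, a modified method, was read as absorbance at 517 nm for test compounds at several concentrations. BHT served as standard, and DPPH in methanol served as control. Percent inhibition was calculated from control and sample absorbances, and IC50 was obtained graphically. Data were analysed by one-way ANOVA with Dunnett's post hoc test.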

[10] = system: Klebsiella pneumoniae (MTCC 109); assay: Minimum inhibitory concentration; type: cell-based; conditions: for Minimum inhibitory concentration (MIC), K. pneumoniae: 31.25–500 µg/mL tested, 37 °C, 18–24 h
Summary of the method: as §3

[11] = system: Staphylococcus aureus (res); assay: Minimum inhibitory concentration; type: cell-based; conditions: for Minimum inhibitory concentration (MIC), S. aureus (res): 31.25–500 µg/mL tested, 37 °C, 18–24 h; for MIC: Staphylococcus aureus, read-out: Minimum inhibitory concentration (MIC), S. aureus (res), 31.25–500 µg/mL tested, 37 °C, 18–24 h
Summary of the method: as §3

SMILES	zone of inhibition, E. coli (res) (Escherichia coli (res) [1])	zone of inhibition, K. pneumoniae [2]	zone of inhibition, S. aureus (res) [3]	zone of inhibition, C. albicans [4] [mm]	zone of inhibition, C. neoformans (Cryptococcus neoformans [5]) [mm]	MIC (Escherichia coli (res) [6]) [µg/mL]	MIC [7] [µg/mL]	MIC (Cryptococcus neoformans [8]) [µg/mL]	% Inhibition (DPPH) ([9]; Conc. 10 μg/mL) [%]	% Inhibition (DPPH) ([9]; Conc. 30 μg/mL) [%]	% Inhibition (DPPH) ([9]; Conc. 50 μg/mL) [%]	% Inhibition (DPPH) ([9]; Conc. 70 μg/mL) [%]	IC50 (DPPH radical scavenging) [9] [µg/mL]	Minimum inhibitory concentration (MIC), E. coli (res) (Escherichia coli (res) [6]) [µg/mL]	Minimum inhibitory concentration (MIC), K. pneumoniae [10] [µg/mL]	Minimum inhibitory concentration (MIC), S. aureus (res) [11] [µg/mL]	Minimum inhibitory concentration (MIC), C. albicans [7] [µg/mL]	Minimum inhibitory concentration (MIC), C. neoformans (Cryptococcus neoformans [8]) [µg/mL]	MIC [11] [µg/mL]	MIC ([10]; Klebsiella pneumoniae, MTCC109, read-out: Minimum inhibitory concentration (MIC), K. pneumoniae, 31.25–500 µg/mL tested, 37 °C, 18–24 h) [µg/mL]
Cc1cc(N=Nc2ccc(O)c(C=Nc3nc(-c4ccc(Cl)cc4)cs3)c2)ccc1Br [5b(Lig), 4-[(4-bromo-3-methylphenyl)diazenyl]-2-[(4-(4-chlorophenyl)thiazol-2-ylimino)methyl]phenol]	15.33 ± 2.07 mm	13.5 ± 2.43 mm	11.5 ± 1.87 mm	12 ± 1.27	12.33 ± 1.75	31.2 (≈ 61.1 µM)	250 (≈ 488 µM)	250 (≈ 488 µM)	19.26 ± 0.04	38.53 ± 0.09	48.33 ± 0.07	79.89 ± 0.06	52 ± 1.13 (≈ 102 µM)	–	–	–	–	–	–	–
Cc1cc(C(C)(C)C)c(O)c(C(C)(C)C)c1 [BHT, butylated hydroxy toluene, reference compound]	–	–	–	–	–	–	–	–	32.32 ± 0.01	49.54 ± 0.01	59.99 ± 0.10	87.74 ± 0.06	31 ± 0.70 (≈ 141 µM)	–	–	–	–	–	–	–
Cc1cc(N=Nc2ccc([O][Cu][O]c3ccc(N=Nc4ccc(Br)c(C)c4)cc3C=Nc3nc(-c4ccc(Cl)cc4)cs3)c(C=Nc3nc(-c4ccc(Cl)cc4)cs3)c2)ccc1Br [Compound 6e, Bis[4-{(4-bromo-3-methylphenyl)diazenyl}-2-{(4-(4-chlorophenyl)thiazol-2-ylimino)methyl}phenoxy] copper,]	14.83 ± 2.56 mm	15.83 ± 2.23 mm	14.5 ± 1.52 mm	11.17 ± 6.21	10.5 ± 1.52	–	–	–	31.24 ± 0.06	41.31 ± 0.02	51.77 ± 0.08	79.89 ± 0.04	46 ± 0.98	62.5	31.25	62.5	250	250	–	–
Cc1cc(N=Nc2ccc(O)c(C=Nc3nc(-c4ccccc4)cs3)c2)ccc1Br [5a(Lig), 4-[(4-bromo-3-methylphenyl)diazenyl)-2-[(4-phenylthiazol-2-ylimino)methyl]phenol]	13.67 ± 2.34 mm	12.67 ± 2.25 mm	15.83 ± 2.79^∗ mm	12.17 ± 2.23	13.33 ± 1.37	–	250 (≈ 524 µM)	250 (≈ 524 µM)	27.99 ± 0.04	39.34 ± 0.02	49.09 ± 0.07	63.9 ± 0.05	56 ± 0.78 (≈ 117 µM)	–	–	–	–	–	31.2 (≈ 65.5 µM)	–
Cc1cc(N=Nc2ccc([O][Co][O]c3ccc(N=Nc4ccc(Br)c(C)c4)cc3C=Nc3nc(-c4ccc(Cl)cc4)cs3)c(C=Nc3nc(-c4ccc(Cl)cc4)cs3)c2)ccc1Br [Compound 6d, Bis[4-{(4-bromo-3-methylphenyl)diazenyl}-2-{(4-(4-chlorophenyl)thiazol-2-ylimino)methyl}phenoxy]cobalt]	15.5 ± 3.21 mm and 15.5 ± 3.21^∗ mm	16.17 ± 2.99 mm and 16.17 ± 2.99^∗ mm	16.83 ± 2.71 mm and 16.83 ± 2.71^∗ mm	12.67 ± 2.34	12.17 ± 2.71	–	–	–	36.53 ± 0.02	43.03 ± 0.04	61.97 ± 0.08	73.78 ± 0.07	38 ± 1.4	31.25	31.25	31.25	250	250	–	–
Cc1cc(N=Nc2ccc(O)c(C=O)c2)ccc1Br [Compound 4e, 5-[(4-Bromo-3-methylphenyl)diazenyl]-2-hydroxybenzaldehyde]	15.83 ± 1.47^∗ mm	15.17 ± 2.14 mm	16.17 ± 2.04^∗ mm	10.17 ± 1.84	12.5 ± 1.52	31.2 (≈ 97.9 µM)	500 (≈ 1570 µM)	250 (≈ 783 µM)	17.96 ± 0.03	29.54 ± 0.05	33.64 ± 0.09	56.39 ± 0.08	72 ± 1.4 (≈ 226 µM)	–	–	–	–	–	31.2 (≈ 97.9 µM)	31.2 (≈ 97.9 µM)
Cc1cc(N=Nc2ccc([O][Ni][O]c3ccc(N=Nc4ccc(Br)c(C)c4)cc3C=Nc3nc(-c4ccc(Cl)cc4)cs3)c(C=Nc3nc(-c4ccc(Cl)cc4)cs3)c2)ccc1Br [Compound 6f, bis[4-{(4-bromo-3-methylphenyl)diazenyl}-2-{(4-(4-chlorophenyl)thiazol-2-ylimino)methyl}phenoxy] nickel]	–	16.67 ± 1.37^∗ mm	15.17 ± 1.94 mm	12.5 ± 1.52	10.33 ± 1.75	–	–	–	39.73 ± 0.02	53.38 ± 0.03	63.38 ± 0.01	79.53 ± 0.02	–	–	31.25	31.25	125	250	–	–
Cc1cc(N=Nc2ccc([O][Ni][O]c3ccc(N=Nc4ccc(Br)c(C)c4)cc3C=Nc3nc(-c4ccccc4)cs3)c(C=Nc3nc(-c4ccccc4)cs3)c2)ccc1Br [Compound 6c, Bis[{4-((4-bromo-3-methylphenyl)diazenyl)-2-((4-phenylthiazol-2-ylimino)methyl)phenoxy}] nickel]	–	14.67 ± 3.14 mm	14.83 ± 1.84 mm	11.33 ± 1.51	15.83 ± 1.84	–	–	–	25.43 ± 0.08	39.65 ± 0.09	61.41 ± 0.04	83.11 ± 0.04	40 ± 0.59	–	62.5	62.5	250	31.25	–	–
